# The list is not random: actives were taken first. Their share in the collection is about 3.5%.
# rCAG binder: binders of r(CAG) RNA repeats, primary screen, biochemical, fluorescence; AID 651821, 2012; hit rate 1.3% among 370,000; inhibition, % at 3 µM; r(CAG) RNA repeat, TO-PRO-1 dye displacement fluorescence;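 active means inhibition above the plate cutoff, the mean of all test compounds on that plate plus 3 SD, cut at about 35% in these data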;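 further: 0% = DMSO alone and 100% = 100 µM mitoxantrone as full dye displacement; higher means more dye released from RNA so lower well fluorescence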
# PRMT1 FP inh: PRMT1 methyltransferase inhibitors, primary screen, biochemical, fluorescence polarization; Protein arginine N-methyltransferase 1 (Homo sapiens), Q99873; recombinant PRMT1, activity-based probe fluorescence polarization; inhibition, % at 2.79 µM; hit rate 1.3% among 370,000;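 active means inhibition above about 21% made by adding two undisclosed values, limit read from the data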
# Target sequence (Q99873 whole entry, looked up): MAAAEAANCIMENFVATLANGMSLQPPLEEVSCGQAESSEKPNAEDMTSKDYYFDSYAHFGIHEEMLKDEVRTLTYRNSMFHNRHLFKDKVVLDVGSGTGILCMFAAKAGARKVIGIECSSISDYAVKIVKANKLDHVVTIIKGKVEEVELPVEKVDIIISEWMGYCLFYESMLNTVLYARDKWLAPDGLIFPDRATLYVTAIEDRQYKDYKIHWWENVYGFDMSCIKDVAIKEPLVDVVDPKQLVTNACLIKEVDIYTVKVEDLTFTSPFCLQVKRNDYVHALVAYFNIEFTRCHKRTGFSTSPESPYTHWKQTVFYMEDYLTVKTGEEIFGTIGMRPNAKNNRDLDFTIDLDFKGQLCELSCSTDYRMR
# TCR CD3 inh: inhibitors of human TCR-CD3 interaction, primary screen, biochemical, fluorescence, TAMRA-labeled TCR probe. inhibition, % at 9.4 µM. hit rate 0.37% among 360,000;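 further: recombinant mutant TCR 2C K166C tagged with TAMRA read by polarization; 0% = receptor in buffer alone and 100% = receptor with positive control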
# mABHD4 FP: ABHD4 inhibitors, primary screen, biochemical, fluorescence polarization, mouse; hit rate 0.54% among 370,000; purified mABHD4, FP-Rh probe fluorescence polarization; AID 720543, 2013; inhibition, % at 8.92 µM; (Lyso)-N-acylphosphatidylethanolamine lipase (Mus musculus), Q8VD66;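 active means inhibition exceeding the mean over every tested compound plus 3 SD, cut at about 30% in these data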;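 further: 0% = plate median of compound wells and 100% = S159A mutant with DMSO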
#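 Test system: mouse ABHD4 enzyme, wild type. Reagent: FP-Rh fluorescent activity-based probe, added after compound pre-incubation. Timing: pre-incubation 45 min, probe exposure 60 min, at 25 °C. Technique: FP readout, ex 525 nm / em 598 nm. Benchmarks: high control S159A mutant with DMSO, low control median of compound wells.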
# HTRA1 inh: HTRA1 serine protease inhibitors, primary screen, biochemical, fluorescence polarization, HTS | hit rate 0.5% among 340,000 | AID 504803, 2011 | inhibition, % at 5.96 µM | recombinant HTRA1, FP-rhodamine activity-based probe | Q92743; in the data active means inhibition above about 36%;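 further: 0% = enzyme with DMSO and 100% = wells lacking enzyme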
# SIAE primary: human SIAE inhibitors, primary screen, biochemical, fluorescence polarization, FP-Rh probe, 1536-well HTS; SIAE FP-Rh probe binding; AID 1053197, 2014; Sialate O-acetylesterase (Homo sapiens), Q9HAT2; inhibition, % at 9.66 µM; hit rate 0.69% among 370,000;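 active means inhibition above a cutoff: mean of compounds within the control limits plus 3 SD of those, cut at about 17% in these data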;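 further: 0% = plate median of compound wells and 100% = probe without SIAE protein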
# BSA TAMRA ctr: compounds interfering with TAMRA-BSA probe, counter-screen for TCR-CD3 interaction inhibitor project, biochemical, fluorescence, TAMRA-labeled BSA. shares compounds with TCR CD3 inh. inhibition, % at 9.4 µM. TAMRA-labeled BSA probe fluorescence counterscreen. hit rate 10% among 1,200; in the data active means inhibition above about 23%;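 further: 0% = buffer low control and 100% = reference high control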
# TCR-CD3 conf: TCR-CD3 interaction inhibitors, retest, confirmation, biochemical, fluorescence, TAMRA-labeled TCR probe; shares compounds with TCR CD3 inh; TAMRA-labeled TCR probe fluorescence binding assay; inhibition, % at 9.4 µM; hit rate 48% among 1,200; AID 652036, 2013
# rCAG binder conf: small molecules binding CAG repeat RNA – biochemical, fluorescence, confirmation. shares compounds with rCAG binder. r(CAG) RNA repeat, TO-PRO-1 dye displacement fluorescence. inhibition, % at 3 µM. hit rate 70% among 4,300;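 active means inhibition above a per-plate cutoff, the mean inhibition of sample wells plus 3 SD, cut at about 35% in these data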;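 further: loss of TO-PRO-1 fluorescence as compound displaces dye from 1x1 AA loop RNA; 0% = DMSO only wells and 100% = 100 µM mitoxantrone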
# DNA CAG counter: displacement of TO-PRO-1 from CAG DNA duplex, counter-screen for rCAG RNA repeat binder project, biochemical, fluorescence, TO-PRO-1 dye, d(CAG) DNA oligo; shares compounds with rCAG binder; d(CAG) DNA oligo TO-PRO-1 dye displacement; inhibition, % at 3 µM; hit rate 94% among 4,300;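 active means inhibition above its plate's cutoff, the mean test-well inhibition plus 3 SD, cut at about 4.8% in these data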;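 further: 0% = DNA dye mix with DMSO and 100% = 100 µM mitoxantrone; hits displace the dye from DNA and so lower well fluorescence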
# An asterisk follows results filed as active; x = not tested or not shown. Unless noted, no stated cut-off is given here; in the data, active means inhibition above about 19%; inactive means the rest.
SMILES,rCAG binder,PRMT1 FP inh,TCR CD3 inh,mABHD4 FP,HTRA1 inh,SIAE primary,BSA TAMRA ctr,TCR-CD3 conf,rCAG binder conf,DNA CAG counter
Oc1cc(O)cc(C=Cc2ccc(O)c(O)c2)c1,38*,18,21*,27,x,-3,-8,14,29,15*
O=C1CN(C(=O)CSc2ccccn2)c2ccccc2N1,4,-3,2,5,4,9,x,x,x,x
O=C(NCc1ccccc1)OCCCN1C(=O)CCC12CCCCC2,0,1,x,3,x,3,x,x,x,x
O=c1ccc2cc3c([nH]c4ccc(Br)cc43)oc-2c1O,100*,91*,38*,60*,62*,64*,-36,14,92*,68*
C=Cc1c(C)c2cc3[nH]c(cc4nc(cc5nc(cc1[nH]2)C(C)=C5CCC(=O)O)C(CCC(=O)O)=C4C)c(C)c3C=C,90*,27*,37*,70*,69*,75*,-9,19*,87*,57*
O=C(N/N=C/c1cc([N+](=O)[O-])cc([N+](=O)[O-])c1O)/C(=C\c1cccs1)NC(=O)c1ccccc1,68*,3,47*,29,23,3,-2,45*,84*,53*
Cc1c(CCC(=O)N[C@@H](C)C(=O)O)c(=O)oc2cc3oc4c(c3cc12)CCCC4,28,2,4,-2,-11,-8,x,x,x,x
O=S(=O)(c1ccc(Cl)cc1)N1CCSC1c1ccco1 (stereo not drawn),4,2,3,-6,-2,-2,x,x,x,x
COC(=O)C[C@H]1CC[C@H]2[C@H](COc3ccc(NC(=O)Nc4ccccc4F)cc3C(=O)N2C)O1,2,3,x,2,x,1,x,x,x,x
COc1ccc([N+](=O)[O-])cc1NC(=S)NC(NC(=O)C(c1ccccc1)c1ccccc1)C(Cl)(Cl)Cl (stereo not drawn),47*,-3,74*,-89,-83,-66,33*,59*,39*,23*
COc1ccc(NC2CC(=O)N(c3cccc([N+](=O)[O-])c3)C2=O)cc1 (stereo not drawn),9,2,2,2,2,8,x,x,x,x
O=C(NN1C(=O)/C(=C/c2cccc(O)c2)SC1=S)c1ccccc1O,75*,9,28*,3,6,-1,-17,17,51*,16*
COC(=O)Cc1c(O)ccn(CCc2c[nH]c3ccccc23)c1=O,-9,-6,6,2,5,0,x,x,x,x
CC(=O)OCC1=C(C(=O)O)N2C(=O)[C@@H](NC(=O)Cc3cccs3)[C@H]2SC1,18,11,8,8,-5,-1,x,x,x,x
O=c1c(-c2c(O)cc(O)c3c(=O)cc(-c4ccc(O)cc4)oc23)c(-c2ccc(O)cc2)oc2cc(O)cc(O)c12,49*,5,31*,-71,12,-36,-2,23*,36*,16*
COC(=O)[C@]12C[C@H](CC(=O)NCc3cccc(C(F)(F)F)c3)C(=O)N(Cc3ccc(Cl)cc3Cl)C1=C[C@H](C1CCCC1)O[C@@H]2C,5,2,x,-8,x,1,x,x,x,x
Cc1ccc(O)c(-c2cc(C(=O)Nc3ccc(S(=O)(=O)Nc4nccc(C)n4)cc3)[nH]n2)c1,59*,0,60*,-31,-35,-27,-8,32*,49*,17*
COCC#Cc1ccc(CC[C@H]2O[C@H]3CC[C@H](CO)O[C@H]3C[C@H]2n2cc(C(C)(C)O)nn2)cc1,-1,-3,x,-2,x,0,x,x,x,x
O=C(NNS(=O)(=O)c1ccccc1[N+](=O)[O-])c1cc2ccccc2cc1O,36*,5,20*,25,19,5,-8,10,18,7.6*
COC(=O)CNC(=O)[C@H](Cc1ccccc1)NC1(C(=O)NCCc2c[nH]c3ccccc23)CCCCC1,x,-10,x,-8,x,3,x,x,x,x
O=S(=O)(CC1NCc2cc(F)ccc21)NCCc1ccccc1 (stereo not drawn),8,-1,x,-5,x,6,x,x,x,x
CC[C@H](CCCCCCCn1ccc2ccccc21)CCC(=O)N(c1ccccc1)c1ccccc1,9,2,x,-1,x,5,x,x,x,x
O=S(=O)(CC1NCc2ccccc21)NC1CCCC1 (stereo not drawn),6,-2,x,-10,x,-1,x,x,x,x
CCOC(=O)CC[C@H]1CC[C@]2(CCCN(S(=O)(=O)c3ccccc3)C2)O1,1,2,x,-1,x,0,x,x,x,x
O=C(CNC(=O)c1ccccc1Br)N/N=C\c1cc([N+](=O)[O-])cc(Br)c1O,39*,1,69*,11,11,-1,-5,61*,31,7.9*
SMILES,rCAG binder,PRMT1 FP inh,TCR CD3 inh,mABHD4 FP,HTRA1 inh,SIAE primary,BSA TAMRA ctr,TCR-CD3 conf,rCAG binder conf,DNA CAG counter
COc1ccccc1NC(=O)NNC(=O)c1cc2ccccc2cc1O,42*,1,19*,8,33,13,-6,23*,34,11*
COC(=O)C1=C(CSc2nc3c(cc2C#N)CN(C)CC3)OC(N)=C(C#N)C1c1ccc(F)cc1 (stereo not drawn),50*,13,20*,14,19,7,-3,0,27,16*
O=Nc1c(O)[nH]c2c(F)cccc12,4,1,-3,8,13,5,x,x,x,x
O=C(O)c1ccccc1/C=N/NC(=O)c1cc(-c2ccco2)nc2ccccc12,35*,15,20*,11,20,11,-8,25*,45*,21*
N#Cc1c(SCC(=O)Nc2nncs2)sc2c(O)cc(=O)[nH]c12,62*,46*,27*,3,-9,-19,-13,9,44*,15*
O=C(Nc1nc(-c2ccco2)c(-c2ccco2)s1)c1cnccn1,44*,37*,38*,23,x,14,0,15,22,13*
